Here are results for 25 compounds from ChEMBL document CHEMBL2429741 (J Med Chem, 2013).

Broadly, the IC50 is the concentration that gives 50% inhibition. For orientation: Ki means the equilibrium dissociation constant of an inhibitor or competing ligand from its target.

Assay [1] has as its system Plasmodium falciparum. The experiment in a line: Antimicrobial activity against chloroquine-sensitive blood stage forms of Plasmodium falciparum 3D7 after 3 days by HRP2-based ELISA. Format: functional, organism-based. Particulars: 3D7, 72 h. Put shortly: (§1)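 Sorbitol-synchronized ring-stage parasites (0.05% parasitemia, 1.5% hematocrit, O Rh+ erythrocytes) in RPMI 1640/HEPES/glutamine/gentamycin/0.5% Albumax, 37 °C, 5% CO2, 5% O2. Added to plates precoated with 3-fold compound dilutions from DMSO stocks; 3-day incubation; plates freeze-thawed twice; HRP2 ELISA. Chloroquine control each run. IC50 from nonlinear regression of log concentration-response; mean of two independent duplicate determinations.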
Background: ELISA stands for enzyme-linked immunosorbent assay.

Assay [2] in a line: Inhibition of Plasmodium falciparum IspC expressed in recombinant Escherichia coli M15 by photometric assay. Put shortly: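 His-tagged enzyme from E. coli M15 pREP4 pQEIspCplasart20, induced with 1 mM IPTG overnight at 30 °C, Ni-imidazole purified, about 95% pure. Inhibitor 1:3 over about 200–0.003 μM. DXP start, final 0.5–5.0 mM. 340 nm, room temperature. Nonlinear-regression IC50, ≥8 points.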

Assay [3] relates to Plasmodium falciparum. The experiment in a line: Antimicrobial activity against chloroquine-resistant blood stage forms of Plasmodium falciparum Dd2 after 3 days by HRP2-based ELISA. The class given is functional, organism-based. Particulars: Dd2, 72 h. Put shortly: as §1
Assay [4] is described as follows: Inhibition of Escherichia coli IspC by photometric assay. The essentials:
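NADPH-coupled photometric read at 340 nm, room temperature. Inhibitor 1:3 dilutions over about 200–0.003 μM. Started with 1-deoxy-D-xylulose 5-phosphate, final 0.5–5.0 mM. IC50 from nonlinear regression of ≥8 points, mean ± SD; generally 2–3 independent determinations.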

Assay [5] concerns the target T1, 1-deoxy-D-xylulose 5-phosphate reductoisomerase (Mycobacterium tuberculosis, UniProt P9WNS1).
T1 sequence (P9WNS1 whole entry): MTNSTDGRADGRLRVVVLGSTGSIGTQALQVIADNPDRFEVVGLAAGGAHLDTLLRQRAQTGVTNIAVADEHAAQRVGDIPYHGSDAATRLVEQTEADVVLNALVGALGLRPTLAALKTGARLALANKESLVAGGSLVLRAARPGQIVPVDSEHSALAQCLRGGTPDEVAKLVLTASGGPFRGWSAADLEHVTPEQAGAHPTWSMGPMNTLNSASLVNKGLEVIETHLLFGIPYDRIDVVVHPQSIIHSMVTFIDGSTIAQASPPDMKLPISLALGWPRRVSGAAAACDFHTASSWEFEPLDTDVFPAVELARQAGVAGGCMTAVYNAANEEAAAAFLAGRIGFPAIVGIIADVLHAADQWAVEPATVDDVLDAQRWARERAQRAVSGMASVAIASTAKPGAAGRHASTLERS
The experiment in a line: Inhibition of Mycobacterium tuberculosis IspC by photometric assay. Put shortly: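 Photometric NADPH-consumption assay at pH 7.6 (Tris) with 5 mM MgCl2, 5 mM DTT, 0.5 mM NADPH and 0.02 U IspC. Inhibitor 1:3 series covered about 200–0.003 μM. Started with 1-deoxy-D-xylulose 5-phosphate (0.5–5.0 mM final); A340 read at room temperature.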

Some results are limits rather than exact numbers.

Consider `O=C(CCC(c1ccc(F)c(F)c1)P(=O)(O)O)NO` (stereo unspecified), for which the IC50 with Plasmodium falciparum [1] was determined as 0.075 µM; in assay [2] it was 0.0039 µM; in the assay on Plasmodium falciparum [3], 0.065 µM; in assay [4], 0.178 µM; in assay [5], 3.4 µM.

On to `CN(O)C(=O)CCC(c1cccc2ccccc12)P(=O)(O)O` (stereo unspecified), for which the IC50 in assay [2] was determined as 0.0094 µM; in assay [4], 3.83 µM; in assay [5] it was 13 µM.

For the compound `CN(O)C(=O)CCC(c1ccc(F)c(F)c1)P(=O)(O)O` (stereo unspecified), the concentration for half-maximal inhibition (IC50) with Plasmodium falciparum [1] came out at 0.122 µM; in assay [2], 0.0034 µM; in the assay on Plasmodium falciparum [3], 0.04 µM; in assay [4], 0.117 µM; in assay [5], 0.77 µM.

As to `CN(O)C(=O)CCC(c1ccc(Cl)c(Cl)c1)P(=O)(O)O` (stereo unspecified), the IC50 worked out at 0.0028 µM in assay [2], 0.208 µM in assay [4] and 0.28 µM in assay [5].

Turning to `CN(O)C(=O)CCC(c1ccccc1)P(=O)(O)O` (stereo unspecified), the IC50 turned out to be 0.09 µM with Plasmodium falciparum [1]; 0.0031 µM in assay [2]; 0.074 µM with Plasmodium falciparum [3]; 0.243 µM in assay [4]; 2 µM in assay [5].

Take `Cc1ccc(C(CCC(=O)N(C)O)P(=O)(O)O)cc1` (stereo unspecified): the results for the IC50 in assay [2], in assay [4] and in assay [5] were 0.014 µM, 0.286 µM and 1.8 µM, respectively.

Take `CN(O)C(=O)COC(c1ccccc1)P(=O)(O)O` (stereo unspecified): the half-maximal inhibitory concentration (IC50) in assay [2] amounted to 0.037 µM; in assay [4], 0.94 µM; in assay [5] it was 16 µM.

As for `CN(O)C(=O)COC(c1cccc2ccccc12)P(=O)(O)O` (stereo unspecified), the half-maximal inhibitory concentration (IC50) in assay [2] worked out at 0.039 µM; in assay [4], 4.6 µM; in assay [5], 15 µM.

`CN(O)C(=O)COC(c1ccc(F)c(F)c1)P(=O)(O)O` (stereo unspecified): the IC50 was 0.012 µM in assay [2], 0.24 µM in assay [4] and 4.6 µM in assay [5].

Take `CN(O)C(=O)COC(c1ccc(Cl)c(Cl)c1)P(=O)(O)O` (stereo unspecified): the half-inhibitory concentration (IC50) in assay [2] came out at 0.014 µM; in assay [4], 0.2 µM; in assay [5], 1.6 µM.

In the case of `Cc1ccc(C(OCC(=O)N(C)O)P(=O)(O)O)cc1` (stereo unspecified), the 50% inhibitory concentration (IC50) in assay [2] was 0.025 µM; in assay [4] it was 0.32 µM; in assay [5] it was 4 µM.

As to `O=C(COC(c1ccccc1)P(=O)(O)O)NO` (stereo unspecified), the results for the half-maximal inhibitory concentration (IC50) in assay [2], in assay [4] and in assay [5] were 1.5 µM, 20 µM and 466 µM, respectively.

Consider `CN(O)C(=O)CS[C@@H](c1ccccc1)P(=O)(O)O`, for which the concentration for half-maximal inhibition (IC50) in assay [2] amounted to 0.0094 µM; in assay [4], 0.0051 µM; in assay [5], 0.12 µM. In addition, the Ki in assay [2] amounted to 0.0017 µM.

In the case of `CN(O)C(=O)CS[C@H](c1ccccc1)P(=O)(O)O`, the IC50 in assay [2] was 12 µM; in assay [4], 4 µM; in assay [5], 83 µM. Besides, the Ki in assay [2] was 2.2 µM.

Consider `O=C(CCC(c1ccccc1)P(=O)(O)O)NO` (stereo unspecified), for which the half-inhibitory concentration (IC50) in the assay on Plasmodium falciparum [1] came to 0.4 µM; in assay [2], 0.012 µM; in the assay on Plasmodium falciparum [3], 0.57 µM; in assay [4], 0.592 µM; in assay [5], 14 µM.

With `O=C(COC(c1ccc(F)c(F)c1)P(=O)(O)O)NO` (stereo unspecified), the IC50 in the assay with Plasmodium falciparum [1] was greater than 50 µM; in assay [2], 3.9 µM; in assay [4], 49 µM; in assay [5] it was greater than 500 µM.

`CN(O)C(=O)CSC(c1ccccc1)P(=O)(O)O` (racemic): the IC50 in the assay on Plasmodium falciparum [1] turned out to be 0.03 µM; in assay [2], 0.024 µM; in the assay on Plasmodium falciparum [3], 0.075 µM; in assay [4], 0.0082 µM; in assay [5] it was 0.28 µM. In assay [2], the Ki is 0.0044 µM.

In the case of `CN(O)C(=O)CSC(c1ccc(F)c(F)c1)P(=O)(O)O` (racemic), the 50% inhibitory concentration (IC50) with Plasmodium falciparum [1] turned out to be 0.111 µM; in assay [2], 0.014 µM; in the assay with Plasmodium falciparum [3], 0.088 µM; in assay [4], 0.0085 µM; in assay [5], 0.042 µM.

As to `CN(O)C(=O)CSC(c1ccc(Cl)c(Cl)c1)P(=O)(O)O` (racemic), the IC50 in the assay with Plasmodium falciparum [1] worked out at 0.091 µM; in assay [2], 0.0045 µM; in the assay on Plasmodium falciparum [3], 0.085 µM; in assay [4] it was 0.0059 µM; in assay [5], 0.0092 µM.

`CN(O)C(=O)CSC(c1cccc2ccccc12)P(=O)(O)O` (racemic): the half-inhibitory concentration (IC50) amounted to 0.38 µM with Plasmodium falciparum [1]; 0.0098 µM in assay [2]; 0.51 µM in the assay on Plasmodium falciparum [3]; 0.14 µM in assay [4]; 0.55 µM in assay [5].

On to `Cc1ccc(C(SCC(=O)N(C)O)P(=O)(O)O)cc1` (racemic), for which the half-inhibitory concentration (IC50) stood at 0.111 µM with Plasmodium falciparum [1]; 0.018 µM in assay [2]; 0.095 µM with Plasmodium falciparum [3]; 0.033 µM in assay [4]; 0.11 µM in assay [5].

As for `O=C(CSC(c1ccccc1)P(=O)(O)O)NO` (racemic), the IC50 in the assay with Plasmodium falciparum [1] came to 2.9 µM; in assay [2], 0.11 µM; in the assay with Plasmodium falciparum [3], 3.77 µM; in assay [4] it was 0.6 µM; in assay [5] it was 15 µM.

Take `O=C(CSC(c1ccc(F)c(F)c1)P(=O)(O)O)NO` (racemic): the 50% inhibitory concentration (IC50) in the assay on Plasmodium falciparum [1] came to 0.16 µM; in assay [2], 0.015 µM; in the assay on Plasmodium falciparum [3], 0.33 µM; in assay [4] it was 0.077 µM; in assay [5], 1.7 µM.

`O=C(CSC(c1ccc(Cl)c(Cl)c1)P(=O)(O)O)NO` (racemic): the concentration for half-maximal inhibition (IC50) with Plasmodium falciparum [1] stood at 0.54 µM; in assay [2] it was 0.2 µM; in the assay with Plasmodium falciparum [3], 0.87 µM; in assay [4], 0.044 µM; in assay [5], 0.72 µM.

As to `O=CN(O)CCCP(=O)(O)O` [FOSMIDOMYCIN], the IC50 in assay [4] amounted to 0.221 µM.
